Published values from different studies.
Lines come from different studies, so protocols differ.
KCNH2: Voltage-gated inwardly rectifying potassium channel KCNH2 (KCNH2, Homo sapiens, UniProt Q12809)

Compound	tested on	assay	test system	setting	endpoint	result
O=C(Cn1ccnc1[N+](=O)[O-])NCc1ccccc1	LLC-MK2	cell growth or viability			CC50	257 µg/mL
Cn1c(=O)c2[nH]cnc2n(C)c1=O			male Sprague-Dawley rat, plasma	intravenous, 22.5 mg/kg	MRT(0-t)	2.61 h
CC(C)n1cc(C#N)c2cc(-n3cc(C(=O)O)cn3)ccc21			human, plasma	oral, 100 mg, single dose, fasted, healthy volunteers	Tmax	2.99 h
C[C@H]1Oc2cc(cnc2N)-c2c(nn(C)c2C#N)CN(C)C(=O)c2ccc(F)cc21			male Sprague-Dawley rat, plasma	oral, 50 mg/kg, single dose	MRT(0-t)	11.9 h
CC(C)n1ncc2c(C(=O)NCC3(C)CNC3)cc(C3CC3)nc21	RD	cell growth or viability, neutral red			CC50	> 100 µM
COc1cccc(OC)c1-c1cc(C(=O)NC2(C(=O)O)C3CC4CC(C3)CC2C4)nn1-c1ccc(C(=O)N(C)CCCN(C)CCCN(C)C(=O)CN2CCN(CC(=O)[O-])CCN(CC(=O)[O-])CCN(CC(=O)[O-])CC2)cc1C(C)C.[177Lu+3] (stereo not drawn)	HT-29		pancreas	7 days, tumour-bearing	tracer uptake	0.28 %ID/g
COc1ccc2c(c1)CN(C(=O)CCN1CCC(Cc3ccccc3)CC1)CC[S@@+]2[O-]			male human, plasma	intravenous, 0.4 mg/kg, healthy volunteers	Tmax	0 h
N[C@H]1C(O)O[C@H](CO)[C@@H](O)[C@@H]1O (stereo partly drawn)	Caco-2	cell growth or viability, CCK-8		20 mM	viability	101%
CC(=O)N1CCC(C(=O)N2CCN3C(=O)c4cc(-c5ccccc5)ccc4NC(=O)C3C2)CC1 (stereo not drawn)	KCNH2	ion current, inhibitor, patch clamp	HEK293	0.1 µM	inhibition	2.6%
O=C(COc1ccc(Cl)cc1)NC12CC(c3nnc([C@H]4C[C@@H](OC(F)(F)F)C4)o3)(C1)C2			human, plasma	oral, 100 mg, single dose, fasted, healthy volunteers	Tmax	24 h
CCOC(=O)C1=C(CN2CCC[C@@H]2C(=O)Nc2ccc(B(O)O)cc2)NC(c2nccs2)=N[C@H]1c1ccc(F)cc1Br	KCNH2	ion current, inhibitor, patch clamp	HEK293	3 µM, pH 7.4	inhibition	31.8%
CCn1c(=O)c(-c2cc[nH]n2)cc2c(C)nc(N)nc21	RD	cell growth or viability, MTT			CC50	6.53 µM
COc1nc(-c2cccc(-c3ccccc3)c2C)ccc1CNCCNC(=O)CCCCCCCCCCC(=O)N1CCN(CCNC(=O)c2cc3c(=O)n4cccc(C)c4nc3n(CCc3cccs3)c2=N)CC1			male Sprague-Dawley rat, plasma	intraperitoneal, 4 mg/kg	MRT(0-t)	7.1 h
CN1C[C@H](COc2nccc3c(NCc4ccco4)cc(Cl)nc23)OC1=O	KCNH2	ion current, inhibitor	HEK293	3 µM	inhibition	7%
COc1cc(N)c(Cl)cc1C(=O)NC1CCN(CCCOc2ccc(F)cc2)CC1OC (stereo not drawn)	KCNH2	ion current, inhibitor, patch clamp	HEK293	1 nM, pH 7.4	inhibition	8.73%
